Four compounds from ChEMBL document CHEMBL4130514, “Sporothriolide-Related Compounds from the Fungus Hypoxylon monticulosum CLL-205 Isolated from a Sphaerocladina Sponge from the Tahiti Coast” (J Nat Prod, 2017) can be followed below.

Active and inactive are the calls of the source. The calls are words filed in the database; no cut-off is given here.

The test system of one assay is MCF7. The assay can be described thus: Antiproliferative activity against human MCF7 cells after 72 hrs by MTT assay. The format is functional, cell-based. The gist of the method: (§1)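 Tetrazolium colorimetric proliferation assay in HCT-116 (colon carcinoma), PC-3 (prostate) and MCF-7 (breast) cells grown in DMEM with 10% fetal calf serum plus penicillin, streptomycin and fungizone. After 24 h growth, cells were treated with compounds from 100 μM to 10 nM, given in DMSO at 1% to 3% final. MTS was added at 72 h and absorbance was read at 490 nm against untreated cells. IC50 was determined from separate duplicate experiments.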

The subject of the next assay is PC-3. The assay can be described thus: Antiproliferative activity against human PC3 cells after 72 hrs by MTT assay. The format is functional, cell-based. The essentials: as §1
For orientation: Tetrazolium assays rely on reduction of a dye to a coloured formazan, in cell work by metabolically active cells.

The next assay deals with Escherichia coli. The assay can be described thus: Antibacterial activity against Escherichia coli. Format: functional, organism-based.
A further assay deals with Bacillus subtilis. The assay can be described thus: Antibacterial activity against Bacillus subtilis. The format is functional, organism-based.
For a further assay, the system named is Micrococcus luteus. Kind of assay: Antibacterial activity against Micrococcus luteus. The format is functional, organism-based.
Another assay relates to HCT-116. Kind of assay: Antiproliferative activity against human HCT116 cells after 72 hrs by MTT assay. The format is functional, cell-based. To be noted: for IC50: HCT-116, 72 h. The essentials:
as §1

Assay [1] can be described thus: Inhibition of hyaluronidase (unknown origin). Also noted: species or system Homo sapiens.

For `CCCCCC[C@H]1OC(=O)[C@@H]2[C@H]1OC(=O)[C@]21CCC=C[C@H]1/C=C/[C@@H]1O[C@H](C)C[C@@H]1O`, the result in the assay with MCF7, in the assay on PC-3, with Escherichia coli, with Bacillus subtilis, with Micrococcus luteus and with HCT-116 was inactive. Further, half-maximal inhibition in assay [1] (IC50) required 300 µM.

As for `C=C(C(=O)O)[C@H]1C[C@@H](CCCCCC)OC1=O`, the result with Escherichia coli, with Bacillus subtilis and in the assay with Micrococcus luteus was inactive. The concentration for half-maximal inhibition (IC50) (usually the concentration that inhibits the measured activity by half) in the assay on HCT-116 is 18 µM.

Take `C=C1C(=O)O[C@@H]2[C@H]1C(=O)O[C@@H]2CCCCCC`: the IC50 with MCF7 (MCF7, 72 h) was determined as 4 µM; in the assay with PC-3 (PC-3, 72 h), 6.4 µM; in the assay with HCT-116, 7.1 µM. Besides, the result in the assay on Escherichia coli, in the assay on Bacillus subtilis and in the assay on Micrococcus luteus was inactive.

`CC1(C)[C@@H](O[C@H]2O[C@H](C(=O)O)[C@@H](O)[C@H](O)[C@H]2O[C@@H]2O[C@H](C(=O)O)[C@@H](O)[C@H](O)[C@H]2O)CC[C@]2(C)[C@H]3C(=O)C=C4[C@@H]5C[C@@](C)(C(=O)O)CC[C@]5(C)CC[C@@]4(C)[C@]3(C)CC[C@@H]12` [GLYCYRRHIZIN]: half-maximal inhibition in assay [1] (IC50) required 320 µM.
